Assay results: ChEMBL document CHEMBL4152188, “Design, synthesis and biological evaluation of C(4) substituted monobactams as antibacterial agents against multidrug-resistant Gram-negative bacteria” (Eur J Med Chem, 2018)
In brackets after ≈: the same amount, converted by molar mass.

Experiments:
Format in all cases: functional
Escherichia coli [1] = assay: Selectivity index, ratio of MIC for against Escherichia coli isolate 210737 to MIC for Escherichia coli isolate 210737 in presence of BPL
Klebsiella pneumoniae [2] = assay: Antibacterial activity against KPC-2 producing Klebsiella pneumoniae isolate 212232 after 18 hrs in presence of BPL by CLSI broth microdilution method; conditions: isolate 212232, 18 h
In short: (§1)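 CLSI broth microdilution against clinical isolates (ESBL E. coli, KPC-2 MDR K. pneumoniae, IMP-4 MDR P. aeruginosa; five per species). Iron limitation: Mueller-Hinton broth supplemented with 16 mg/liter 2,2'-bipyridyl to complex iron and induce iron uptake systems. Read-out: MIC.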

Escherichia coli [3] = assay: Antibacterial activity against extended-spectrum beta-lactamase producing Escherichia coli isolate 212648 after 18 hrs in presence of BPL by CLSI broth microdilution method; conditions: isolate 212648, 18 h; in short: as §1
Escherichia coli [4] = assay: Selectivity index, ratio of MIC for against extended-spectrum beta-lactamase producing Escherichia coli isolate 106342 to MIC for extended-spectrum beta-lactamase producing Escherichia coli isolate 106342 in presence of BPL
Escherichia coli [5] = assay: Antibacterial activity against extended-spectrum beta-lactamase producing Escherichia coli isolate 209285 after 18 hrs in presence of BPL by CLSI broth microdilution method; conditions: isolate 209285, 18 h; in short: as §1
Escherichia coli [6] = assay: Antibacterial activity against extended-spectrum beta-lactamase producing Escherichia coli isolate 106342 after 18 hrs by CLSI broth microdilution method; conditions: isolate 106342, 18 h
Escherichia coli [7] = assay: Antibacterial activity against extended-spectrum beta-lactamase producing Escherichia coli isolate 208687 after 18 hrs by CLSI broth microdilution method; conditions: isolate 208687, 18 h
Pseudomonas aeruginosa [8] = assay: Selectivity index, ratio of MIC for against IMP-4 producing Pseudomonas aeruginosa isolate 209471 to MIC for against IMP-4 producing Pseudomonas aeruginosa isolate 209471 in presence of BPL
Pseudomonas aeruginosa [9] = assay: Antibacterial activity against IMP-4 producing Pseudomonas aeruginosa isolate 209471 after 18 hrs by CLSI broth microdilution method; conditions: isolate 209471, 18 h
Klebsiella pneumoniae [10] = assay: Antibacterial activity against KPC-2 producing Klebsiella pneumoniae isolate 209735 after 18 hrs by CLSI broth microdilution method; conditions: isolate 209735, 18 h
Pseudomonas aeruginosa [11] = assay: Antibacterial activity against IMP-4 producing Pseudomonas aeruginosa isolate 208247 after 18 hrs in presence of BPL by CLSI broth microdilution method; conditions: isolate 208247, 18 h; in short: as §1
Pseudomonas aeruginosa [12] = assay: Antibacterial activity against IMP-4 producing Pseudomonas aeruginosa isolate 212886 after 18 hrs in presence of BPL by CLSI broth microdilution method; conditions: isolate 212886, 18 h; in short: as §1
Pseudomonas aeruginosa [13] = assay: Antibacterial activity against IMP-4 producing Pseudomonas aeruginosa isolate 212886 after 18 hrs by CLSI broth microdilution method; conditions: isolate 212886, 18 h
Klebsiella pneumoniae [14] = assay: Antibacterial activity against KPC-2 producing Klebsiella pneumoniae isolate 209632 after 18 hrs by CLSI broth microdilution method; conditions: isolate 209632, 18 h
Escherichia coli [15] = assay: Selectivity index, ratio of MIC for against extended-spectrum beta-lactamase producing Escherichia coli isolate 208687 to MIC for extended-spectrum beta-lactamase producing Escherichia coli isolate 208687 in presence of BPL
Escherichia coli [16] = assay: Antibacterial activity against extended-spectrum beta-lactamase producing Escherichia coli isolate 209285 after 18 hrs by CLSI broth microdilution method; conditions: isolate 209285, 18 h
Pseudomonas aeruginosa [17] = assay: Antibacterial activity against IMP-4 producing Pseudomonas aeruginosa isolate 207272 after 18 hrs by CLSI broth microdilution method; conditions: isolate 207272, 18 h
Klebsiella pneumoniae [18] = assay: Antibacterial activity against KPC-2 producing Klebsiella pneumoniae isolate 212232 after 18 hrs by CLSI broth microdilution method; conditions: isolate 212232, 18 h
Klebsiella pneumoniae [19] = assay: Selectivity index, ratio of MIC for against KPC-2 producing Klebsiella pneumoniae isolate 209632 to MIC for against KPC-2 producing Klebsiella pneumoniae isolate 209632 in presence of BPL
Klebsiella pneumoniae [20] = assay: Selectivity index, ratio of MIC for against KPC-2 producing Klebsiella pneumoniae isolate 209735 to MIC for against KPC-2 producing Klebsiella pneumoniae isolate 209735 in presence of BPL
Klebsiella pneumoniae [21] = assay: Antibacterial activity against KPC-2 producing Klebsiella pneumoniae isolate 212229 after 18 hrs by CLSI broth microdilution method; conditions: isolate 212229, 18 h
Klebsiella pneumoniae [22] = assay: Selectivity index, ratio of MIC for against KPC-2 producing Klebsiella pneumoniae isolate 212423 to MIC for against KPC-2 producing Klebsiella pneumoniae isolate 212423 in presence of BPL
Pseudomonas aeruginosa [23] = assay: Selectivity index, ratio of MIC for against IMP-4 producing Pseudomonas aeruginosa isolate 212886 to MIC for against IMP-4 producing Pseudomonas aeruginosa isolate 212886 in presence of BPL
Pseudomonas aeruginosa [24] = assay: Antibacterial activity against IMP-4 producing Pseudomonas aeruginosa isolate 207272 after 18 hrs in presence of BPL by CLSI broth microdilution method; conditions: isolate 207272, 18 h; in short: as §1
Pseudomonas aeruginosa [25] = assay: Selectivity index, ratio of MIC for against IMP-4 producing Pseudomonas aeruginosa isolate 207272 to MIC for against IMP-4 producing Pseudomonas aeruginosa isolate 207272 in presence of BPL
Escherichia coli [26] = assay: Selectivity index, ratio of MIC for against extended-spectrum beta-lactamase producing Escherichia coli isolate 209285 to MIC for extended-spectrum beta-lactamase producing Escherichia coli isolate 209285 in presence of BPL
Klebsiella pneumoniae [27] = assay: Selectivity index, ratio of MIC for against KPC-2 producing Klebsiella pneumoniae isolate 212229 to MIC for against KPC-2 producing Klebsiella pneumoniae isolate 212229 in presence of BPL
Pseudomonas aeruginosa [28] = assay: Antibacterial activity against IMP-4 producing Pseudomonas aeruginosa isolate 208247 after 18 hrs by CLSI broth microdilution method; conditions: isolate 208247, 18 h
Klebsiella pneumoniae [29] = assay: Selectivity index, ratio of MIC for against KPC-2 producing Klebsiella pneumoniae isolate 212232 to MIC for against KPC-2 producing Klebsiella pneumoniae isolate 212232 in presence of BPL
Pseudomonas aeruginosa [30] = assay: Selectivity index, ratio of MIC for against IMP-4 producing Pseudomonas aeruginosa isolate 209321 to MIC for against IMP-4 producing Pseudomonas aeruginosa isolate 209321 in presence of BPL
Escherichia coli [31] = assay: Antibacterial activity against extended-spectrum beta-lactamase producing Escherichia coli isolate 212648 after 18 hrs by CLSI broth microdilution method; conditions: isolate 212648, 18 h
Escherichia coli [32] = assay: Antibacterial activity against extended-spectrum beta-lactamase producing Escherichia coli isolate 106342 after 18 hrs in presence of BPL by CLSI broth microdilution method; conditions: isolate 106342, 18 h; in short: as §1
Pseudomonas aeruginosa [33] = assay: Selectivity index, ratio of MIC for against IMP-4 producing Pseudomonas aeruginosa isolate 208247 to MIC for against IMP-4 producing Pseudomonas aeruginosa isolate 208247 in presence of BPL
Escherichia coli [34] = assay: Antibacterial activity against Escherichia coli isolate 210737 after 18 hrs by CLSI broth microdilution method; conditions: isolate 210737, 18 h
Escherichia coli [35] = assay: Selectivity index, ratio of MIC for against extended-spectrum beta-lactamase producing Escherichia coli isolate 212648 to MIC for extended-spectrum beta-lactamase producing Escherichia coli isolate 212648 in presence of BPL
Pseudomonas aeruginosa [36] = assay: Antibacterial activity against IMP-4 producing Pseudomonas aeruginosa isolate 209321 after 18 hrs in presence of BPL by CLSI broth microdilution method; conditions: isolate 209321, 18 h; in short: as §1
Klebsiella pneumoniae [37] = assay: Antibacterial activity against KPC-2 producing Klebsiella pneumoniae isolate 212229 after 18 hrs in presence of BPL by CLSI broth microdilution method; conditions: isolate 212229, 18 h; in short: as §1
Klebsiella pneumoniae [38] = assay: Antibacterial activity against KPC-2 producing Klebsiella pneumoniae isolate 212423 after 18 hrs by CLSI broth microdilution method; conditions: isolate 212423, 18 h
Escherichia coli [39] = assay: Antibacterial activity against Escherichia coli isolate 210737 after 18 hrs in presence of BPL by CLSI broth microdilution method; conditions: isolate 210737, 18 h; in short: as §1
Pseudomonas aeruginosa [40] = assay: Antibacterial activity against IMP-4 producing Pseudomonas aeruginosa isolate 209471 after 18 hrs in presence of BPL by CLSI broth microdilution method; conditions: isolate 209471, 18 h; in short: as §1
Klebsiella pneumoniae [41] = assay: Antibacterial activity against KPC-2 producing Klebsiella pneumoniae isolate 209735 after 18 hrs in presence of BPL by CLSI broth microdilution method; conditions: isolate 209735, 18 h; in short: as §1
Klebsiella pneumoniae [42] = assay: Antibacterial activity against KPC-2 producing Klebsiella pneumoniae isolate 209632 after 18 hrs in presence of BPL by CLSI broth microdilution method; conditions: isolate 209632, 18 h; in short: as §1
Escherichia coli [43] = assay: Antibacterial activity against extended-spectrum beta-lactamase producing Escherichia coli isolate 208687 after 18 hrs in presence of BPL by CLSI broth microdilution method; conditions: isolate 208687, 18 h; in short: as §1
Pseudomonas aeruginosa [44] = assay: Antibacterial activity against IMP-4 producing Pseudomonas aeruginosa isolate 209321 after 18 hrs by CLSI broth microdilution method; conditions: isolate 209321, 18 h
Klebsiella pneumoniae [45] = assay: Antibacterial activity against KPC-2 producing Klebsiella pneumoniae isolate 212423 after 18 hrs in presence of BPL by CLSI broth microdilution method; conditions: isolate 212423, 18 h; in short: as §1

Compound: CC(C)C(O/N=C(\C(=O)N[C@@H]1C(=O)N(S(=O)(=O)O)[C@@H]1CO)c1csc(N)n1)c1cc(=O)c(O)cn1O (stereo not given in full)
- Selectivity Index (Escherichia coli [1]): 1 - 2
- MIC (Klebsiella pneumoniae [2]): 2 µg/mL
- MIC (Escherichia coli [3]): 64 µg/mL
- Selectivity Index (Escherichia coli [4]): 1
- MIC (Escherichia coli [5]): 32 µg/mL
- MIC (Escherichia coli [6]): 64 µg/mL (≈ 117 µM)
- MIC (Escherichia coli [7]): 64 µg/mL (≈ 117 µM)
- Selectivity Index (Pseudomonas aeruginosa [8]): 1 - 4
- MIC (Pseudomonas aeruginosa [9]): > 64 µg/mL
- MIC (Klebsiella pneumoniae [10]): 16 µg/mL (≈ 29.3 µM)
- MIC (Pseudomonas aeruginosa [11]): > 64 µg/mL
- MIC (Pseudomonas aeruginosa [12]): 16 µg/mL
- MIC (Pseudomonas aeruginosa [13]): > 64 µg/mL
- MIC (Klebsiella pneumoniae [14]): 8 µg/mL (≈ 14.6 µM)
- Selectivity Index (Escherichia coli [15]): 2
- MIC (Escherichia coli [16]): 64 µg/mL (≈ 117 µM)
- MIC (Pseudomonas aeruginosa [17]): > 64 µg/mL
- MIC (Klebsiella pneumoniae [18]): 16 µg/mL (≈ 29.3 µM)
- Selectivity Index (Klebsiella pneumoniae [19]): 4
- Selectivity Index (Klebsiella pneumoniae [20]): 1
- MIC (Klebsiella pneumoniae [21]): 8 µg/mL (≈ 14.6 µM)
- Selectivity Index (Klebsiella pneumoniae [22]): 1
- Selectivity Index (Pseudomonas aeruginosa [23]): >4
- MIC (Pseudomonas aeruginosa [24]): > 64 µg/mL
- Selectivity Index (Pseudomonas aeruginosa [25]): 1 - 4
- Selectivity Index (Escherichia coli [26]): 2
- Selectivity Index (Klebsiella pneumoniae [27]): 2
- MIC (Pseudomonas aeruginosa [28]): > 64 µg/mL
- Selectivity Index (Klebsiella pneumoniae [29]): 8
- Selectivity Index (Pseudomonas aeruginosa [30]): 1
- MIC (Escherichia coli [31]): 64 µg/mL (≈ 117 µM)
- MIC (Escherichia coli [32]): 64 µg/mL
- Selectivity Index (Pseudomonas aeruginosa [33]): 1 - 4
- MIC (Escherichia coli [34]): > 64 µg/mL
- Selectivity Index (Escherichia coli [35]): 1
- MIC (Pseudomonas aeruginosa [36]): 64 µg/mL
- MIC (Klebsiella pneumoniae [37]): 4 µg/mL
- MIC (Klebsiella pneumoniae [38]): 8 µg/mL (≈ 14.6 µM)
- MIC (Escherichia coli [39]): > 64 µg/mL
- MIC (Pseudomonas aeruginosa [40]): > 64 µg/mL
- MIC (Klebsiella pneumoniae [41]): 16 µg/mL
- MIC (Klebsiella pneumoniae [42]): 2 µg/mL
- MIC (Escherichia coli [43]): 32 µg/mL
- MIC (Pseudomonas aeruginosa [44]): 64 µg/mL (≈ 117 µM)
- MIC (Klebsiella pneumoniae [45]): 8 µg/mL
